From PubChem
Arrestin-AP2 inh: human beta-arrestin and AP2 interaction inhibition; FITC-arrestin peptide / GST-AP2 beads, flow cytometry; AP2 beta2 appendage carries R879A mutation; inhibition, % at 10 µM; 340,000 compounds, 0.31% hits;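 active = inhibition above a set limit, near 3 SD of compounds lacking own fluorescence, cut at about 54% in these data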;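 note: plate controls were DMSO wells for no effect and 5 µM unlabelled arrestin peptide for full effect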
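system = GST-tagged AP2 beta2-adaptin appendage (R879A) on 4 µm glutathione beads | reagent = FITC-labelled arrestin peptide probe, 50 nM final | schedule = compound with beads 12 min RT, then probe 1 h RT | signal = HyperCyt-sampled flow cytometry, FL1 channel, ex 488/em 535 nm | read-out = percent response from loss of bead-bound FITC fluorescence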
p-CIP stab down: compounds decreasing mouse p/CIP protein stability; Q05BA5; F442A p/CIP-EGFP cells, EGFP fluorescence, 16 h; decrease of EGFP signal, % at 10 µM; 290,000 compounds, 0.01% hits;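 active = EGFP signal decrease of at least 30% at 10 µM or well 3 SD below plate mean, unless failing retest; inactive = the rest, including hits failing retest or dose response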
Hep lipid drop: modulators of hepatic lipid droplet formation; AML12 mouse hepatocytes, oleate lipid droplets, BODIPY imaging; inhibition, % at 6.5 µM; 240,000 compounds, 0.4% hits; AID 1656;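 active = lipid droplet intensity inhibited by at least 50%, with more than 500 cells counted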
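Assay system: AML12 mouse liver cells | Compound: 6.5 µM single-point dosing | Schedule: Overnight exposure | Technique: Fluorescence imaging, 20x objective, two fields per well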
Fh CTSL1 inh: blocks F. hepatica cathepsin L1 in PFM18AAP counter-screen | recombinant F. hepatica cathepsin L1, Z-Leu-Arg-MCA fluorescence | 300,000 compounds, 0.49% hits | inhibition, % at 5.96 µM;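 active = inhibition above the mean of all tested compounds plus 3 SD, set per screening campaign, cut at about 17% in these data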;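 note: 0% = plate median of test compound wells and 100% = 1 µM Z-Phe-Ala-diazomethylketone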
Arr-AP2 CP1: blocks beta-arrestin peptide binding to human AP2; inhibition, % at 10 µM; GST-AP2 beads, FITC arrestin peptide binding, flow cytometry; GST-fused beta2-adaptin appendage, R879A mutant; shares compounds with Arrestin-AP2 inh; 1,300 compounds, 2% hits; AID 504908;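 active = inhibition above a set limit, roughly 3 SD of non-fluorescent compound noise, cut at about 38% in these data; inactive = inhibition at or below that limit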;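 note: loss of bead fluorescence from 50 nM FITC arrestin peptide bound to appendage; 0% = negative control wells and 100% = excess unlabelled arrestin peptide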
Target sequence (P63010 whole entry, looked up, the tested form may be a part, one chain of several): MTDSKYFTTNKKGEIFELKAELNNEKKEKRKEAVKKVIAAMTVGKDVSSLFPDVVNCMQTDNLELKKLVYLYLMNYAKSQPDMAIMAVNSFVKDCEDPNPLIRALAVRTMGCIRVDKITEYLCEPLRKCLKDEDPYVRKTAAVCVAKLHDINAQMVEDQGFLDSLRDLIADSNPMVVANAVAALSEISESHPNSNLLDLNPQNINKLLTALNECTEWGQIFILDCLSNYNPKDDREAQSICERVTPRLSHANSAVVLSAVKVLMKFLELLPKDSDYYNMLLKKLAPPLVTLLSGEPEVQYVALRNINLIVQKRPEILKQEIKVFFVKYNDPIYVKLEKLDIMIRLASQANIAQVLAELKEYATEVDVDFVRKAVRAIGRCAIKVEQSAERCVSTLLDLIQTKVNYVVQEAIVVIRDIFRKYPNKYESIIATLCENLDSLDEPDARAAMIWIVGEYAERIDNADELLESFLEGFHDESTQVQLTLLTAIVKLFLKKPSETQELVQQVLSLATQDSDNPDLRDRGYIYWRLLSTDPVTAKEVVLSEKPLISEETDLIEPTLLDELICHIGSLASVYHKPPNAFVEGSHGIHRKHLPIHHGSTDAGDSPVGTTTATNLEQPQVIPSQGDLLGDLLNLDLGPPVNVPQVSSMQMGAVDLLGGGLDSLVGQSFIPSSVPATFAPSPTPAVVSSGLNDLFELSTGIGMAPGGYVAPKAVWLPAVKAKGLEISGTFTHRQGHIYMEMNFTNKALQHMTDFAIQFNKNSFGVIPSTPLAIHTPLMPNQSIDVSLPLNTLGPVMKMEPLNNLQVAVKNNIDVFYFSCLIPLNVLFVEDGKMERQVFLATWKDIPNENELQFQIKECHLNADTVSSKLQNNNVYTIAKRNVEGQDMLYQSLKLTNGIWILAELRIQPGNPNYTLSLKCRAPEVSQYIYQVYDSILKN
GST GSH counter: GST-GSH bead binding interference, counter-screen; shares compounds with Arrestin-AP2 inh; GST-fluorescein binding to GSH beads, fluorescence; inhibition, % at 10 µM; 1,300 compounds, 2% hits; AID 588338;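 active = inhibition above 50%, about 3 SD of the inhibition seen with non-fluorescent compounds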;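 note: fluorescein maleimide labelled GST captured on 4 micron glutathione beads; higher means more loss of bead fluorescence from quenching or blocked binding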
* marks the source's active call; other numbers are inactive results; ? = inconclusive; . = not tested or not shown. In the library only some 1% were active in any assay of this set; here they are far more common.

SMILES | Arrestin-AP2 inh | p-CIP stab down | Hep lipid drop | Fh CTSL1 inh | Arr-AP2 CP1 | GST GSH counter
CC12CCC(=O)N1C(C(=O)OCC(=O)Nc1ccc(Cl)c(Cl)c1)CS2 (stereo not drawn) | -10 | -16 | 30 | -7 | 5 | -5
CCN(C[C@H]1N[C@@](C)(C(=O)OC)[C@H]2C(=O)N(Cc3ccccc3)C(=O)[C@@H]12)C(=O)c1ccccc1 | 57* | . | . | . | 2 | -4
Cc1ccc(CN2C(=O)CCC2C(=O)NCCCN2CCC(C)CC2)cc1 (stereo not drawn) | -3 | -6 | 10 | . | -2 | 10
Cc1nn(-c2ccccc2)c(Cl)c1C1C(C#N)=C(N)OC2=C1C(=O)CCC2 (stereo not drawn) | -1 | 10 | . | 1 | . | .
COc1ccc(OC)c(NC(=O)CSc2nc3n[nH]c(C)c3c(=N)n2-c2cccc(Cl)c2C)c1 | 15 | -6 | -5 | 0 | . | .
CCOc1ccc(/C=C2\CCC(C3CCCC3)C2=O)cc1 (stereo not drawn) | 1 | 0 | -64 | -2 | . | .
O=S(=O)(Nc1ccc2c(c1)OCCO2)c1c(F)cccc1F | 59* | -10 | -8 | -4 | -11 | 1
Cc1nc(C(=O)NCCCO)cc2c1[nH]c1ccccc12 | 35 | 0 | 2 | -1 | . | .
CCCOc1ccc(C2C(C(=O)c3ccc(C)o3)=C(O)C(=O)N2Cc2ccco2)cc1OCC (stereo not drawn) | 64* | -5 | 0 | 1 | 7 | 2
O=C(NC(=S)NC1CCSC1=O)c1ccc([N+](=O)[O-])cc1 (stereo not drawn) | 35 | -15 | -8 | 3 | . | .
COC(=O)c1ccc(-c2ccco2)n1Cc1ccccc1Cl | 9 | -4 | -1 | -2 | . | .
CC(Oc1cccc(Cl)c1)C(=O)Nc1cc(S(=O)(=O)N2CCOCC2)ccc1N1CCCC1 (stereo not drawn) | 62* | . | . | 2 | 2 | 1
CCOc1ccc(CCNC(=O)CN2C(=O)NC3(CCCCC3C)C2=O)cc1OCC (stereo not drawn) | 29 | . | . | -4 | . | .
COc1ccc(S(=O)(=O)N2CCOC23CCN(S(=O)(=O)c2ccc(F)cc2C)CC3)cc1 | 8 | . | . | . | . | .
O=C(Cn1c(=O)n(CC2CCCO2)c(=O)c2ccccc21)c1ccc(Cl)c(Cl)c1 (stereo not drawn) | -3 | -9 | 6 | 2 | . | .
CCn1c(CC(=O)Nc2ccc(OC)cc2)nnc1SCC(=O)N1CCOCC1 | 66* | 4 | -1 | -1 | 6 | -8
Cc1ccc(O)c(-c2cc(-c3cccc(Br)c3)n[nH]2)c1 | -11 | -3 | 16 | -9 | . | .
CCOc1ccc(S(=O)(=O)Nc2ccc(C(=O)NCC3CCCO3)cc2)cc1 (stereo not drawn) | 56* | 7 | -23 | 4 | 21 | -9
Cc1cc(C(=O)OCC(=O)NCCc2ccccc2)c2ccccc2n1 | 54* | . | . | . | 4 | 1
CCOC(=O)c1c(C(=O)OCC)c(C)n(N2C(=O)CSC2=S)c1C | 60* | 1 | 9 | 4 | -12 | -1
C#Cc1cccc(NC(=O)Cc2cccs2)c1 | 56* | -6 | 1 | -6 | 3 | -8
CCCCCc1nc2sc3c(c2c(=O)n1N)CCC3 | 97* | -3 | 5 | -1 | -6 | -3
COc1cc(NC(=O)c2ccco2)c(OC)cc1NC(=O)CCC(=O)Nc1cc(C)ccc1C | 6 | -4 | . | 5 | . | .
CCOC(=O)C1=CCC2c3c(c4ccccc4n3C)C(=O)C1N2C(=O)OC(C)(C)C (stereo not drawn) | 10 | . | . | . | . | .
CCCCn1c(N)c(N(CC)C(=O)COc2ccc(C#N)cc2)c(=O)[nH]c1=O | -5 | . | . | . | . | .
SMILES | Arrestin-AP2 inh | p-CIP stab down | Hep lipid drop | Fh CTSL1 inh | Arr-AP2 CP1 | GST GSH counter
CCOC(=O)C1CCN(c2cc3c(cc2NC(=O)c2ccc(OC)c(OC)c2)n(C)c(=O)n3C)CC1 | 28 | -2 | 7 | 0 | 6 | -8
NC(=O)[C@@H]1CCCN1Cc1c(C(=O)N2CCN(C3CCCCC3)CC2)nc2ccccn12 | 54* | -15 | -4 | -5 | 2 | 1
O=C(CSc1nc(O)c(C(c2ccccc2)c2ccccc2)c(=O)[nH]1)N1CCOCC1 | 68* | 2 | -3 | 2 | -17 | -6
CCCCC(=O)NC(NC(=O)CCCC)c1ccc(OCCC)c(OC)c1 | -1 | 2 | -25 | -3 | . | .
COc1cc2ncnc(NCc3ccccc3C)c2cc1OC | -1 | -11 | 46 | -4 | . | .
CC(=O)c1c(OC(=O)c2ccco2)c2ccccc2n1C | 63* | 2 | -17 | -8 | -2 | 6
Cc1cc2nc(/C(C#N)=C\c3ccc(-c4ccccc4C(=O)O)o3)[nH]c2cc1C | 54* | -148 | -15 | 6 | 6 | 15
COc1cc(OC)cc(C(=O)Nc2nc3ccc(S(C)(=O)=O)cc3s2)c1 | 104* | 5 | 2 | 9 | 3 | -2
CNC(=O)C1CCC(=O)N1Cc1ccc(C)cc1 (stereo not drawn) | 1 | 6 | -2 | -4 | . | .
CC(=O)/C(=N\Nc1ccccc1)Sc1nnc(-c2ccccc2)n1-c1ccccc1 | 91* | 1 | -4 | 2 | 8 | 5
CCn1c(O)c2ccc(C(=O)N=NC(=O)c3ccccc3)cc2c1O | 58* | -37 | 4 | 0 | 13 | -5
COc1cccc(/C=N/NC(=O)COc2cccc3cccnc23)c1O | 60* | -6 | 14 | -3 | -11 | -1
COc1ccccc1CNC(=O)COC(=O)c1c(C)nn(-c2ccccc2)c1Cl | 67* | 3 | 15 | 3 | -13 | -2
COc1ccc([C@H]2CC(=O)C=C(c3ccc(Oc4ccccc4)cc3)C2)cc1OC | 6 | . | . | . | . | .
Cc1ccc(NC(=O)c2oc3ccccc3c2NC(=O)C2CCCO2)cc1C (stereo not drawn) | 2 | 4 | -13 | 0 | . | .
CCSc1nnc([C@H](Cc2ccccc2)NC(=O)OC(C)(C)C)o1 | -9 | 0 | -8 | 1 | . | .
COc1ccc(NC(=O)Nc2cc(C)ccc2OC)cc1 | 4 | -3 | -4 | 4 | . | .
CC1CC(C)CN(CCCNC(=O)c2ccc(CS(=O)(=O)Cc3ccccc3F)o2)C1 (stereo not drawn) | 59* | 9 | . | 0 | -3 | -11
CCN(CC)S(=O)(=O)c1ccc2oc(C(=O)N3CCOCC3)c(C)c2c1 | 26 | 14 | -14 | -2 | . | .
O=C(Nc1ccccc1)c1nn(-c2ccccc2)c(=O)cc1C(F)(F)F | 101* | -22 | . | 2 | -3 | -9
Cn1c(N)c(C(=O)COC(=O)c2ccc(C(F)(F)F)cc2)c(=O)n(C)c1=O | -11 | . | . | . | -10 | -4
COc1cc(N)c(Cc2nccc3cc(OC)c(OC)cc23)cc1OC | 17 | -30 | 2 | 0 | . | .
COc1cccc(C(=O)OCC(=O)c2c(N)n(C)c(=O)n(C)c2=O)c1 | 2 | . | . | . | -10 | -4
CN(C(=O)COC(=O)c1cc2c(s1)CCCCC2)c1ccccc1 | 1 | . | . | 7 | . | .
COc1ccccc1/C=C1/SC(=O)N(CCC(=O)Nc2ccc(S(=O)(=O)Nc3nccs3)cc2)C1=O | 61* | -1 | ? | 1 | 3 | 2
COC(=O)c1cc(OC)c(OC)cc1NC(=S)N1CCCC1 | 56* | -13 | 2 | -2 | 2 | -5
Cc1ccc(CNC(=O)CS(=O)(=O)c2cn(CC(=O)N3CCOCC3)c3ccccc23)cc1 | 60* | -17 | 18 | 2 | -1 | -12
CCn1c(C(=O)NCCCc2ccccc2)cc2sccc21 | 58* | 2 | -8 | -3 | 4 | 0
COc1ccc(NC(=O)/C(=C\c2ccco2)NC(=O)c2ccco2)cc1 | 21 | 11 | 3 | 2 | . | .
